Results from ChEMBL document CHEMBL3414491, “Synthesis and antitumor activities evaluation of m-(4-morpholinoquinazolin-2-yl)benzamides in vitro and in vivo” (Eur J Med Chem, 2015).
The source made the active and inactive calls. The calls are words filed in the database; no cut-off is given here.

How the values were obtained:
[1] = tested on: MCF7; assay: Antiproliferative activity against human MCF7 cells after 72 hrs by MTT assay; type: functional, cell-based; conditions: MCF7, 72 h
Summary of the method: (§1)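 MTT: cells seeded at 1500–4000 per well, grown 24 h, then given serial dilutions (1% DMSO final) for 72 h at 37 °C. MTT was added for 4 h, formazan dissolved in DMSO and absorbance read at 490 nm. Three separate experiments in triplicate; IC50 is the concentration giving 50% cell death versus control.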

[2] = Antiproliferative activity against human HCT116 cells after 72 hrs by MTT assay; type: functional, cell-based; conditions: HCT-116, 72 h; summary of the method: as §1
[3] = tested on: A549; assay: Antiproliferative activity against human A549 cells after 72 hrs by MTT assay; type: functional, cell-based; conditions: A549, 72 h; summary of the method: as §1
[4] = Antiproliferative activity against human U87MG cells after 72 hrs by MTT assay; type: functional, cell-based, U-87MG ATCC; conditions: U-87 MG; summary of the method: as §1
[5] = Inhibition of PI3K-mediated PI3K/Akt/mTOR pathway in human HCT116 cells assessed as reduction in Akt Ser473 phosphorylation at 10 uM incubated for 1 hr by Western blot method; type: cell-based; conditions: HCT-116
Summary of the method: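 HCT-116 cells were seeded at 5 × 10⁵ per well and grown 16 h at 37 °C, then exposed to 10 µM for 1 h; vehicle control was 0.5% DMSO. Lysates were normalised by BCA, run on 10% SDS-PAGE, transferred to nitrocellulose and probed for AKT and p-Ser473 AKT, with β-actin as loading control. Detection was by chemiluminescence; bands were quantified densitometrically.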

Row | SMILES | IC50 [1] [µM] | IC50 [2] [nM] | IC50 [3] [µM] | IC50 [4] [nM] | inhibition [5]
1 | COC(=O)c1cccc(-c2nc(N3CCOCC3)c3cc(OC)c(OC)cc3n2)c1 | 3.44 | 1070 |  |  | 
2 | CNC(=O)c1cccc(-c2nc(N3CCOCC3)c3cc(OC)c(OC)cc3n2)c1 | 6.2 | 2520 |  |  | 
3 | COc1cc2nc(-c3cccc(C(=O)O)c3)nc(N3CCOCC3)c2cc1OC | > 20 | 12500 |  |  | 
4 | COc1cc2nc(-c3cccc(C(N)=O)c3)nc(N3CCOCC3)c2cc1OC | 2.14 | 900 | 26.1 | 1570 | 
5 | COc1cc2nc(-c3ccc(Cl)c(C(N)=O)c3)nc(N3CCOCC3)c2cc1OC | 4.24 | 2970 |  |  | 
6 | COCCOc1cc2nc(-c3cc(OC)cc(C(N)=O)c3)nc(N3CCOCC3)c2cc1OCCOC | 7.52 | 9040 |  |  | 
7 | COc1cc2nc(-c3ccc(OCc4ccccc4)c(C(N)=O)c3)nc(N3CCOCC3)c2cc1OC | 7.9 | 5030 |  |  | 
8 | COc1cc2nc(-c3cccc(C(=O)N(C)C)c3)nc(N3CCOCC3)c2cc1OC | 5.01 | 4730 |  |  | 
9 | COc1cc2nc(-c3ccc(NC(C)=O)cc3)nc(N3CCOCC3)c2cc1OC | 3.61 | 1090 |  |  | 
10 | COc1cc(C(N)=O)cc(-c2nc(N3CCOCC3)c3cc(OC)c(OCC(=O)N4CCOCC4)cc3n2)c1 | 24.4 | 6480 |  |  | 
11 | COc1cc2nc(-c3cccc(NC(C)=O)c3)nc(N3CCOCC3)c2cc1OC | 3.49 | 1420 |  |  | 
12 | CS(=O)(=O)N1CCN(Cc2cc3nc(-c4cccc5[nH]ncc45)nc(N4CCOCC4)c3s2)CC1 [PICTILISIB] | 1.09 | 370 | 2.28 | 1240 | Active
13 | COc1cc2nc(-c3cc(C(N)=O)cc(C(F)(F)F)c3)nc(N3CCOCC3)c2cc1OC | 2.03 | 710 | 4.75 | 1190 | 
14 | CNC(=O)COc1cc2nc(-c3cc(OC)cc(C(N)=O)c3)nc(N3CCOCC3)c2cc1OC | 14.9 | 21700 |  |  | 
15 | COc1cc(C(N)=O)cc(-c2nc(N3CCOCC3)c3cc(OC)c(OCC4CCOCC4)cc3n2)c1 | 8.52 | 3140 |  |  | 
